Assay results taken from ChEMBL document CHEMBL3808357, “Discovery of N-(3-((1-Isonicotinoylpiperidin-4-yl)oxy)-4-methylphenyl)-3-(trifluoromethyl)benzamide (CHMFL-KIT-110) as a Selective, Potent, and Orally Available Type II c-KIT Kinase Inhibitor for Gastrointestinal Stromal Tumors (GISTs)” (J Med Chem, 2016).
Calls of active or inactive are those of the source. The rule behind the calls is not given here.

Legend:
[1] = target: Mast/stem cell growth factor receptor Kit (Homo sapiens) (UniProt P10721); assay: Inhibition of cKIT autophosphorylation at Y703 in human GIST882 cells up to 10 uM after 2 hrs by Western blot analysis; type: cell-based
[2] = target: Mast/stem cell growth factor receptor Kit (Homo sapiens) (UniProt P10721); assay: Inhibition of cKIT autophosphorylation at Y823 in human GIST882 cells up to 10 uM after 2 hrs by Western blot analysis; type: cell-based
[3] = target: Mast/stem cell growth factor receptor Kit (Homo sapiens) (UniProt P10721); assay: Inhibition of cKIT in human GIST48B cells assessed as suppression of AKT phosphorylation at S473 up to 10 uM after 2 hrs by Western blot analysis; type: cell-based
GISTT1 = assay: Induction of apoptosis in human GISTT1 cells assessed as PARP cleavage up to 3 uM after 48 hrs by Western blot analysis; type: functional, cell-based
[4] = AUC(0 to t) in Sprague-Dawley rat plasma at 10 mg/kg, po; type: ADME, organism-based
How it was run: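 Male Sprague-Dawley rats, 8 weeks old, fasted overnight, dosed iv or orally. Formulation was 5% DMSO/40% PEG400/55% saline at 1 mg/mL. Blood (~0.2 mL) was drawn from the jugular vein into heparin. Sampling: iv at 1 min to 8 h; oral at 5 min to 24 h. Plasma was separated by centrifugation at 2−8 °C and stored at −80 °C.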

[5] = MRT(0 to t) in Sprague-Dawley rat plasma at 1 mg/kg, iv; type: ADME, organism-based
How it was run: (§1)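 Male Sprague–Dawley rats, 8 weeks old, six in total, fasted overnight; compound dissolved in 5% DMSO/40% PEG400/55% saline (1 mg/mL dosing solution), given iv or orally. About 0.2 mL jugular blood taken with heparin at 1 min–8 h (iv) or 5 min–24 h (oral); plasma separated at 2–8 °C and stored at −80 °C before analysis.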

[6] = Tmax in Sprague-Dawley rat plasma at 1 mg/kg, iv; type: ADME, organism-based; how it was run: as §1
[7] = Tmax in Sprague-Dawley rat plasma at 10 mg/kg, po; type: ADME, organism-based; how it was run: as §1
[8] = target: T1, Platelet-derived growth factor receptor beta (Homo sapiens, UniProt P09619); assay: Inhibition of PDGFRbeta phosphorylation at Y857 in human GISTT1 cells up to 10 uM after 2 hrs by Western blot analysis; type: cell-based
How it was run: (§2)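 Cells were washed in cold PBS, lysed in RIPA and immunoblotted for phospho and total proteins, including pPDGFRα Y849/PDGFRβ Y857 and β-actin.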

[9] = target: T1, Platelet-derived growth factor receptor beta; assay: Inhibition of PDGFRbeta phosphorylation at Y857 in human GIST48B cells up to 10 uM after 2 hrs by Western blot analysis; type: cell-based; how it was run: as §2
[10] = tested on: Mast/stem cell growth factor receptor Kit (Homo sapiens), P10721 [D816V]; assay: Inhibition of Tel-fused cKIT D816V mutant (unknown origin) transfected in mouse BAF3 cells assessed as decrease in cell proliferation after 72 hrs by celltiter-glo/CCK8 assay; type: cell-based
How it was run: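 Stable BaF3 lines made by retroviral transduction with mutagenized TEL-KIT MSCV vectors, puromycin selection 48 h, then gradual IL-3 withdrawal until IL-3-independent; grown in RPMI 1640 with 10% FBS. Cells at 1 to 3 × 10⁴ cells/mL exposed to a concentration series for 72 h; viability read by CellTiter-Glo luminescence or CCK-8 absorbance (450/655 nm); GI50 from triplicate testing.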

[11] = Antiproliferative activity against cKIT dependent human GISTT1 cells assessed as reduction in cell viability after 72 hrs by celltiter-glo/CCK8 assay; type: functional; settings: GISTT1, 72 h
How it was run: (§3)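 Cells were seeded at 1 to 3 × 10⁴ cells/mL with serial compound concentrations and incubated 72 h at 37 °C, 5% CO₂. Viability was read by CellTiter-Glo luminescence or CCK-8 absorbance (450/655 nm). GI50 values are from triplicate testing. GIST-T1 and CHO were grown in DMEM/10% FBS; GIST-882, GIST-48B and MV4-11 in IMDM/10% FBS; other lines in RPMI 1640/10% FBS.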

K562 = assay: Antiproliferative activity against BCR-ABL dependent human K562 cells assessed as reduction in cell viability after 72 hrs by celltiter-glo/CCK8 assay; type: functional; settings: K562, 72 h; how it was run: as §3
[12] = Antiproliferative activity against human U937 cells assessed as reduction in cell viability after 72 hrs by celltiter-glo/CCK8 assay; type: functional; settings: U-937, 72 h; how it was run: as §3

Chain of Mast/stem cell growth factor receptor Kit (Homo sapiens) (P10721 whole entry): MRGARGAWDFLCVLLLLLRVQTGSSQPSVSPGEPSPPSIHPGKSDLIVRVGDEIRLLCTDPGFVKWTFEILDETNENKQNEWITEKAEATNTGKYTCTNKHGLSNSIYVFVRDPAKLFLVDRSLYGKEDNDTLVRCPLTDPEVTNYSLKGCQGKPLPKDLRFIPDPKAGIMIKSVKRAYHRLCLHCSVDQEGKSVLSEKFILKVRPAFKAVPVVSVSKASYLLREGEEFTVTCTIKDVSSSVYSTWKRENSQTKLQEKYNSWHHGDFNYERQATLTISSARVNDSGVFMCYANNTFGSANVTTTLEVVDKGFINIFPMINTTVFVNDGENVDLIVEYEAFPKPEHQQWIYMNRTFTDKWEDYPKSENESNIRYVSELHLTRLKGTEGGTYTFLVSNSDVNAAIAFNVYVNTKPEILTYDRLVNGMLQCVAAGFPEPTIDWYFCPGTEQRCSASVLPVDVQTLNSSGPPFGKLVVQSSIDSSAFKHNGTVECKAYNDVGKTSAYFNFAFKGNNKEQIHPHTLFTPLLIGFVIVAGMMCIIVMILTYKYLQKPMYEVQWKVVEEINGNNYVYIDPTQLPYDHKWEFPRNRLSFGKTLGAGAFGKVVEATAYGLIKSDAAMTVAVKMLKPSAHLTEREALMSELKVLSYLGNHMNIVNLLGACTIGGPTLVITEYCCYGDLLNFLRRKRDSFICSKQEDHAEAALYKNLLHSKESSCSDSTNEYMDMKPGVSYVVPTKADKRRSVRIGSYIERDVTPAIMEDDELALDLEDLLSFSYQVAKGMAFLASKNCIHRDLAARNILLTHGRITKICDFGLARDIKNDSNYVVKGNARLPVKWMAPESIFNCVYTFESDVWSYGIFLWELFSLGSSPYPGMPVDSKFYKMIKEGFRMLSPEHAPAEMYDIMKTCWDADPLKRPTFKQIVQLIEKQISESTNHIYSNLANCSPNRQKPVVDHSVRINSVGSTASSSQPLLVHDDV
T1 sequence (P09619 whole entry): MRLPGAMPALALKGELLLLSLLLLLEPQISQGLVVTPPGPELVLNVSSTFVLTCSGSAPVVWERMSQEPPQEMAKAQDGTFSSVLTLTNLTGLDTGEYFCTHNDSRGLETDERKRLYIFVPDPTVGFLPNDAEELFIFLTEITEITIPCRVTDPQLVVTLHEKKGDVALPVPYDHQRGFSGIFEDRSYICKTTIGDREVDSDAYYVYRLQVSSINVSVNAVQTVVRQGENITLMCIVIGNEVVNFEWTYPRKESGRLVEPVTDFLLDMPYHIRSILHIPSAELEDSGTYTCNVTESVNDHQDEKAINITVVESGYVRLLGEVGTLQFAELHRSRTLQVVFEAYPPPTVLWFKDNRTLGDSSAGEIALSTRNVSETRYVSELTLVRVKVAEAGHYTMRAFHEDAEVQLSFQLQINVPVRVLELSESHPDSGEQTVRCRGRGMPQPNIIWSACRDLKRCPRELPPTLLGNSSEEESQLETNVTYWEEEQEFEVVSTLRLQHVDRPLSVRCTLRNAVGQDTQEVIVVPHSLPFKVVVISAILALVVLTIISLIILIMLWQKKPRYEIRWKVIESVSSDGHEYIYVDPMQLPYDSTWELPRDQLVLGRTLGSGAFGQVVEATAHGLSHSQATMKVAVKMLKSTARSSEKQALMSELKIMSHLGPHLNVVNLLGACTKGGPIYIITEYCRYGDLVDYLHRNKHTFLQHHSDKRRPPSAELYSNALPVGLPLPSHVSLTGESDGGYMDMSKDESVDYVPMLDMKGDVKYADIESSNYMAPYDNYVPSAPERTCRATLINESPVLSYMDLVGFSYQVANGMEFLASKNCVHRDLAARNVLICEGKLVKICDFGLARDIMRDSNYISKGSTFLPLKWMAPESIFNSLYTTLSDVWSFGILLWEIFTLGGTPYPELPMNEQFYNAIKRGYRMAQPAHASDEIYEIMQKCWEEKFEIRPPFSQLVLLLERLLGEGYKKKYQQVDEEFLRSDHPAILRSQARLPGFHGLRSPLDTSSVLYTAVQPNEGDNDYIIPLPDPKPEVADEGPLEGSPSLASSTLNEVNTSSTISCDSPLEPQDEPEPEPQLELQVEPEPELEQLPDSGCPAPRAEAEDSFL
Chain of Mast/stem cell growth factor receptor Kit (Homo sapiens), P10721 [D816V] (P10721 whole entry D816V, the tested form may be a part): as the sequence (P10721 whole entry) above, with D816V counted along it

With `Cc1ccc(NC(=O)c2cccc(C(F)(F)F)c2)cc1OC1CCN(C(=O)c2ccncc2)CC1` the inhibition [1] was “Active”, the inhibition [2] was “Active” and the inhibition [3] was “inactive”. For the same molecule, the Activity (GISTT1) was “Active”, the AUC(0-t) [4] was 715 ng·h/mL and the MRT last [5] was 29 min. For the same molecule, the Tmax [6] was 1.02 min, the Tmax [7] was 30 min and the inhibition [8] was “Active”. For the same molecule, the inhibition [9] was “Active”, the GI50 [10] was greater than 10 µM and the GI50 [11] was 21 nM. For the same molecule, the GI50 (K562) was greater than 10 µM and the GI50 [12] was greater than 10 µM.
